High-throughput results as filed in PubChem BioAssay.
UBC13 inh: inhibitors of human UBC13 polyubiquitin chain formation; TR-FRET; inhibition, % at 20 µM; P61088; AID 485273; 330,000 compounds, 0.47% hits; in the data active means inhibition above about 45%, passing the limit was not always enough
DSG3 Ab inh: human desmoglein-3 autoantibody binding inhibition | P32926 | DSG3-coupled beads, scFv-anti-DSG3-GFP binding, flow cytometry; stronger effect = lower value | binding (percent of control), % at 10 µM | 310,000 compounds, 0.48% hits;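 active means binding more than 3 SD below its plate's average and above zero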;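 further: hits lower antibody fragment binding to DSG3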
Target sequence (P32926 whole entry, looked up, the tested form may be a part): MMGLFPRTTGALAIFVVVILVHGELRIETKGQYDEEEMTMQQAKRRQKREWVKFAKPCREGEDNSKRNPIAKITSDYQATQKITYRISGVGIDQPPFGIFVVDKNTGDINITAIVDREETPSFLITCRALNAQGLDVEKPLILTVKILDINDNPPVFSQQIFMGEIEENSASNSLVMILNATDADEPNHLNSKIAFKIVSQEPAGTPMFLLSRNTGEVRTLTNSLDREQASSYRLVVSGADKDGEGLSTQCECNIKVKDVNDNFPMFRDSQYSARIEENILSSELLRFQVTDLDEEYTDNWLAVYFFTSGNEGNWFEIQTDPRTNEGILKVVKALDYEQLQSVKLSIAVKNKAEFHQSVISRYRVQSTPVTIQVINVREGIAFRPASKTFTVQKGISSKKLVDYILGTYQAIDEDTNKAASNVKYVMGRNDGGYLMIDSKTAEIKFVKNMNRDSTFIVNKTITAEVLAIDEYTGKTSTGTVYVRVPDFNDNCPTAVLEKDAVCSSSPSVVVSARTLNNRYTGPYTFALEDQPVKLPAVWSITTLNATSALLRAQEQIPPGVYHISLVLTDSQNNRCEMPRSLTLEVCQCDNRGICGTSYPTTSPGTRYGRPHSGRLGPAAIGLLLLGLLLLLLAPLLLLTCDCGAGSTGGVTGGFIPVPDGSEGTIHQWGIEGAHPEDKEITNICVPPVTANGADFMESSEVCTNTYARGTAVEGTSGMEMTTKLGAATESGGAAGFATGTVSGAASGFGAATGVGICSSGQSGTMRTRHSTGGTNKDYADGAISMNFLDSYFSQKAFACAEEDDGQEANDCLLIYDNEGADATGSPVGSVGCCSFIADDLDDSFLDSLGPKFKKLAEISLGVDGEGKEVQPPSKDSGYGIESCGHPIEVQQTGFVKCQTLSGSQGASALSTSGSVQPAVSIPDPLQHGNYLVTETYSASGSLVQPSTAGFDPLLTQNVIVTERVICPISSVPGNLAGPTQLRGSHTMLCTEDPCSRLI
MEKK2mut PB1 HTS: signal of MEK5 binding to mutant human MEKK2 PB1 domain. 290,000 compounds, 0.35% hits. bead flow cytometry, Alexa488-MEK5 binding to MEKK2 mutant. percent response, % at 10 µM; in the data active means percent response above about 24%, passing the limit was not always enough
Apaf1 inhib: inhibitors of human Apaf-1 apoptosome; inhibition, % at 20 µM; reconstituted apoptosome caspase-3 activity, DEVD-Rh110 fluorescence; 330,000 compounds, 0.71% hits; O14727; active means inhibition of at least 40% at 20 µM
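Material: biochemical Apaf-1 apoptosome reconstitution. Medium: Hepes buffer, pH 7.5. Also added: cytochrome c activation, bis-DEVD rhodamine 110 substrate. Timing: 30 min compound preincubation, 50 min activation, room temperature. Measured by: rhodamine 110 fluorescence at Ex 480/Em 540 nm.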
MEKK3 PB1 HTS: MEKK3-MEK5 PB1 interaction, increase or decrease | Q99759 | bead-based flow cytometry, Alexa488-MEK5 binding to MEKK3; actives lie on both sides; 0 = blocked by unlabeled MEK5, 100 = vehicle | binding response (% of control), % at 10 µM | 290,000 compounds, 1.4% hits;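 active means binding response more than 3 SD above or below the average of its plate-row segment, actives on both sides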;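 further: Alexa488 bead fluorescence after subtracting the streptavidin-only scavenger bead signal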
MEKK2 WT-MEK5: raises or lowers MEK5 binding to wildtype human MEKK2 PB1 domain; binding response (% of control), % at 10 µM; bead flow cytometry, Alexa488-MEK5 binding to MEKK2 WT; actives lie on both sides; 290,000 compounds, 1.1% hits; Q9Y2U5; AID 1531; in the data active means binding response below about 67% or above about 130%
MEKK2wt confirm: raises or lowers MEK5 binding to wildtype human MEKK2, retest. AID 1892. 5,900 compounds, 2.4% hits. binding response (% of control), % at 10 µM. shares compounds with MEKK3 PB1 HTS. bead flow cytometry, Alexa488-MEK5 binding to MEKK2 WT; actives lie on both sides; in the data active means binding response below about 16% or above about 210%; inactive means in between
MEKK2mut confirm: signal of MEK5 binding to mutant human MEKK2, retest | shares compounds with MEKK3 PB1 HTS | bead flow cytometry, Alexa488-MEK5 binding to MEKK2 mutant | percent response, % at 10 µM | 5,900 compounds, 2% hits; in the data active means percent response mostly above about 71%, no sharp cut-off; inactive means mostly below about 38%;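 further: higher means compound restores mutant binding toward wildtype level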
MEKK3 confirm: confirmation of inhibitors of MEK5 binding to human MEKK3; bead flow cytometry, Alexa488-MEK5 binding to MEKK3; stronger effect = lower value; binding response (% of control), % at 10 µM; AID 1894; 5,900 compounds, 1.8% hits; shares compounds with MEKK3 PB1 HTS;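 active means binding response below 72% of control, or above a set upper limit, though filed actives all read lower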
Hits are given with their value; i = inactive; nt = no result given; ! = not active in a repeat; [ ] = dose if it differs, or a comment. Sampled rows, rich in hits. Any-hit rate of the full collection: about 3.2%.

SMILES	UBC13 inh	DSG3 Ab inh	MEKK2mut PB1 HTS	Apaf1 inhib	MEKK3 PB1 HTS	MEKK2 WT-MEK5	MEKK2wt confirm	MEKK2mut confirm	MEKK3 confirm
Cc1cc(Br)ccc1SCC(=O)OCC(=O)NC1CC1	i	i	i	i	i	i	nt	nt	nt
CN1CCN(NC(=S)NC(C)(C)CC(C)(C)C)CC1	i	i	i	i	58.0[inhibitor]	i	i	i	i
C=COc1ccc(N2C(=O)c3ccccc3OC2C)cc1 (stereo not drawn)	i	i	i	i	i	i	nt	nt	nt
Cc1ccc(CSc2nc3c(c(=O)[nH]2)CCC3)cc1	i	i	i	i	i	i	nt	nt	nt
Nc1nc(NCc2ccccc2)nc(NCc2ccccc2)c1[N+](=O)[O-]	i	i	i	i	152.0	i	i	i	i
CCN(CC)S(=O)(=O)c1cc(NC(=O)Cn2ncc(Cl)c(Cl)c2=O)ccc1C	i	i	i	i	i	i	nt	nt	nt
COc1ccc(CNC(=O)CC23CC4CC(CC(C4)C2)C3)cc1OC	i	i	i	i	i	i	nt	nt	nt
CCc1nc(N)c(C#N)c(-c2ccc(O)c(OC)c2)c1C	i	i	i	i	i	i	nt	nt	nt
CC[C@]12C(=O)N(C)C[C@H]([C@@H]3C(=O)N(C)C(=O)[C@@H]31)N2C(=O)c1ccc(Br)cc1	nt	i	nt	nt	nt	nt	nt	nt	nt
COc1cccc(S(=O)(=O)N(C)C[C@@H]2Oc3cc(C#CCN(C)C)ccc3S(=O)(=O)N([C@H](C)CO)C[C@@H]2C)c1	nt	i	nt	nt	nt	nt	nt	nt	nt
CN(C)C(=O)N1CCC(C(=O)NCc2ccccc2)CC1	i	i	i	i	1.0[inhibitor]	-2.0[inhibitor]	i	i	i
COc1cccc(NC(=S)NCCN2CCOCC2)c1	i	i	i	i	141	i	i	i	i
COc1ccc(/C=N/NC(=S)NC2CCS(=O)(=O)C2)cc1OC (stereo not drawn)	i	i	i	i	123.0	i	i	i	i
O=C(Nc1cc([N+](=O)[O-])ccc1F)C1CC1	i	i	i	i	130	i	i	i	i
O=C(Nc1ccc(S(=O)(=O)N2CCCCC2)cc1)c1ccc(CN2CCOCC2)cc1	i	i	i	i	74[inhibitor]	i	i	i	i
C(=N\Nc1nc2ccccc2[nH]1)/c1ccncc1	i	i	i	i	i	i	nt	nt	nt
CNC(=O)NC(=O)CSc1ccc(NC(C)=O)cc1	i	i	i	i	128	i	i	i	i
O=C(NCc1ccccc1)c1ccccc1	nt	i	nt	nt	nt	nt	nt	nt	nt
O=S(=O)(c1ccccc1)n1ccc(-c2cnc(-c3ccccc3)s2)n1	i	nt	i	i	129	i	i	i	i
CC1CCCCC1NC(=O)c1ccc(-n2cncn2)cc1 (stereo not drawn)	i	i	nt	i	nt	nt	nt	nt	nt
Cc1[nH]nc2c1C(Cc1ccccc1)C(C#N)=C(N)O2 (stereo not drawn)	i	i	i	i	2.0[inhibitor]	3.0[inhibitor]	i	i	i
CCOc1ccc(/C=C/c2nc(C#N)c(NCCCN(C)C)o2)cc1	i	i	26	i	i	140	i	i	i
CCC1CCCCN1C(=O)CSC1=NN2CCCC(=O)N=C2S1 (stereo not drawn)	i	i	i	i	132	i	i	i	i
Cc1ccc(S(=O)(=O)N2CCC[C@H]2C(=O)Nc2ccc(F)cc2C)cc1	i	i	nt	i	nt	nt	nt	nt	nt
CCc1ccc(C(=O)NNc2ccc(S(N)(=O)=O)cc2)cc1	i	i	i	i	i	186	i	i	i
SMILES	UBC13 inh	DSG3 Ab inh	MEKK2mut PB1 HTS	Apaf1 inhib	MEKK3 PB1 HTS	MEKK2 WT-MEK5	MEKK2wt confirm	MEKK2mut confirm	MEKK3 confirm
COc1ccc(N2C(=O)C3ON(C4SC(=S)N(C)C4(C)C)C(c4ccc([N+](=O)[O-])cc4)C3C2=O)cc1 (stereo not drawn)	i	i	i	i	i	i	nt	nt	nt
COc1ccc(-c2ccc3c(c2)C2CC3CCN2S(=O)(=O)c2ccccc2C)cc1 (stereo not drawn)	nt	i	nt	nt	nt	nt	nt	nt	nt
C#CCOCCOCCOCCNc1nc(N2CCN(C(=O)CCCCCCCCCCNC(=O)[C@H](CO)n3cc(CCCSC)nn3)CC2)nc(N2CCN(C(=O)CCCCCCCCCCNC(=O)[C@H](CO)n3cc(CCCSC)nn3)CC2)n1	i	i	nt	i	nt	nt	nt	nt	nt
CNCC[C@H](Oc1cccc2ccccc12)c1cccs1	i	i	i	i	i	157!	i	i	i
Cc1cc(C)nc(NS(=O)(=O)c2ccc(NS(=O)(=O)c3ccc(F)c(F)c3)cc2)n1	nt	i	nt	nt	nt	nt	nt	nt	nt
CCN(CC)c1ccc(/C=N/OCC(=O)Nc2cccc(C)c2)cc1	i	i	i	i	i	61.0[inhibitor]	i	i	i
Cc1nc(N(C)C2CCCCC2)c2nnn(Cc3ccc(F)cc3)c2n1	nt	i	nt	nt	nt	nt	nt	nt	nt
Cc1cccc(C)c1OCCOCCN1CCN(C)CC1	i	i	i	i	i	145	i	i	i
COc1ccc(S(=O)(=O)NCc2ccco2)cc1C(=O)N1CCOCC1	i	i	i	i	i	i	nt	nt	nt
Cc1nc2ccccn2c(=O)c1NC(=O)c1ccc2c(c1)OCO2	nt	i	nt	nt	nt	nt	nt	nt	nt
Cc1cc(OCC(=O)NC2CCCCC2)ccc1Cl	i	i	i	i	147	i	i	i	i
COc1ccc(C2=NN(C(=O)CSc3nc4ccccc4s3)C(c3ccc(OC)cc3)C2)cc1 (stereo not drawn)	i	i	i	i	148	i	i	i	i
CCOC(=O)c1cc(C#N)c(SCC(=O)c2cc(C#N)c(SC)nc2C)[nH]c1=O	i	i	i	i	74.0[inhibitor]	i	i	i	i
O=C(COc1ccc(Br)cc1CNCCc1ccccc1)NCc1ccccc1	i	i	i	i	i	145	i	i	i
CN(CC(=O)Nc1cccc2c1CCCC2)S(=O)(=O)c1ccc(Br)cc1	i	i	i	i	i	i	nt	nt	nt
COCCn1c(SCC(=O)Nc2ccccc2)nc2c(oc3ccccc32)c1=O	i	i	i	i	4.0[inhibitor]	7.0[inhibitor]	i	i	i
CC1C=CCC2C(=O)N(c3ccc(OC(=O)c4ccco4)cc3)C(=O)C12 (stereo not drawn)	i	i	i	i	161	i	i	i	i
